Results published in ChEMBL document CHEMBL4825764, “Flavonoid Monomers as Potent, Nontoxic, and Selective Modulators of the Breast Cancer Resistance Protein (ABCG2)” (J Med Chem, 2021).

Experiments:
[1] = organism: Homo sapiens; assay: Selectivity index, ratio of EC50 for inhibition of P-gp (unknown origin) expressed in LCC6MDR cells assessed as reversal of paclitaxel resistance to EC50 for Inhibition of BCRP (unknown origin) expressed in MCF7/MX100 cells assessed as reversal of topotecan resistance; format: cell-based
In short: (§1)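 Selectivity index is the EC50 against the other transporter's line divided by the EC50 in the BCRP line. All values come from 5-day MTS reversal assays. These use topotecan in HEK293/R2 (0–2000 nM) or MCF7-MX100 (0–100 μM), doxorubicin in 2008/MRP1, and paclitaxel in LCC6MDR, each with modulator at 0–1000 nM.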

[2] = biological target: T1, Broad substrate specificity ATP-binding cassette transporter ABCG2 (Homo sapiens, UniProt Q9UNQ0); assay: Inhibition of BCRP (unknown origin) expressed in human HEK293/R2 cells assessed as increase in intracellular mitoxantrone accumulation by measuring fold change at 2 uM after 2 hrs in presence of mitoxantrone by flow cytometry analysis relative to control; format: cell-based; details: hek293/r2, 2 h
T1 sequence (Q9UNQ0 whole entry): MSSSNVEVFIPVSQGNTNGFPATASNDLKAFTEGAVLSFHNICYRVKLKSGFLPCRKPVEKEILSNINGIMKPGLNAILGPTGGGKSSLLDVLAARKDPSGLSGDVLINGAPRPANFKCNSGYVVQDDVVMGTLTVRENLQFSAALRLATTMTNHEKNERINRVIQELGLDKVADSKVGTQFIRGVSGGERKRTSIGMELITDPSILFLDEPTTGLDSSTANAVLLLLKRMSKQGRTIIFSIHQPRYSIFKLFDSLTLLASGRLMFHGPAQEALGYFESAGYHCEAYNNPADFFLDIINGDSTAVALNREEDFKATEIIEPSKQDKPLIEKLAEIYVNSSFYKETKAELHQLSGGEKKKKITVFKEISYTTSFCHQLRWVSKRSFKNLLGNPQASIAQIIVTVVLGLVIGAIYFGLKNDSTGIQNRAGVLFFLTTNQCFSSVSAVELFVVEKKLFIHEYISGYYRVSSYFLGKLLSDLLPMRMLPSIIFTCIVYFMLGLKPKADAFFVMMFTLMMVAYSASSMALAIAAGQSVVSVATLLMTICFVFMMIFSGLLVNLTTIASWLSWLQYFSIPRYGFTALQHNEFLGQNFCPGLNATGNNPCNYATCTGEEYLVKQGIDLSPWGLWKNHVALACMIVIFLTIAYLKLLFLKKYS
In short: (§2)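 5 × 10^5 HEK293/pcDNA3.1 or HEK293/R2 cells in 1 mL were incubated 2 hr at 37 °C with 50 μM topotecan or 5 μM mitoxantrone plus 1 or 2 μM modulator, with DMSO as the vehicle control. Cells were washed in cold PBS and resuspended in FACS buffer. Flow cytometry read FL1 (topotecan) or FL4 (mitoxantrone) over 50,000 events, normalized to wild-type cells.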

[3] = test system: L929; assay: Cytotoxicity against mouse L929 cells assessed as reduction in cell viability; format: cell-based
[4] = biological target: T1, Broad substrate specificity ATP-binding cassette transporter ABCG2; assay: Inhibition of BCRP (unknown origin) expressed in HEK293/R2 cells assessed as fold increase in mitoxantrone accumulation at 1 uM after 4 days by flow cytometry analysis; format: cell-based; details: hek293/r2, 96 h, time 4 day
In short: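 HEK293/R2 cells were treated 4 days at 37 °C with 1 μM modulator or 0.1% DMSO, washed, then given the mitoxantrone accumulation assay with flow cytometry read-out. Data are relative to DMSO, N = 5 independent experiments.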

[5] = test system: 2008; assay: Selectivity index, ratio of EC50 for inhibition of MRP1 (unknown origin) expressed in 2008/MRP1 cells assessed as reversal of doxorubicin resistance to Inhibition of BCRP (unknown origin) expressed in MCF7/MX100 cells assessed as reversal of topotecan resistance; format: cell-based; details: Homo sapiens; in short: as §1
[6] = biological target: T1, Broad substrate specificity ATP-binding cassette transporter ABCG2; assay: Inhibition of BCRP (unknown origin) expressed in HEK293/R2 cells assessed as reduction in BCRP protein level at 1 uM after 4 days by Western blot analysis; details: hek293/r2, 96 h
[7] = biological target: T1, Broad substrate specificity ATP-binding cassette transporter ABCG2; assay: Inhibition of BCRP (unknown origin) expressed in human HEK293/R2 cells assessed as increase in intracellular topotecan accumulation by measuring fold change at 2 uM after 2 hrs in presence of topotecan by flow cytometry analysis relative to control; format: cell-based; details: hek293/r2, 2 h; in short: as §2

COC(=O)c1cccc(COc2c(-c3ccc(OCCCCc4cn(Cc5ccccc5)nn4)cc3)oc3ccccc3c2=O)c1
Ratio EC50 [1]: 112 | fold change (FC) [2]: 5.7 | IC50 [3]: > 100 µM | fold change (FC) [4]: 3.8 | Ratio EC50 [5]: 167 | inhibition (INH) [6]: Not Active | fold change (FC) [7]: 6.8
